The values below come from ChEMBL document CHEMBL3826882, “Discovery of 1-((2R,4aR,6R,7R,7aR)-2-Isopropoxy-2-oxidodihydro-4H,6H-spiro[furo[3,2-d][1,3,2]dioxaphosphinine-7,2'-oxetan]-6-yl)pyrimidine-2,4(1H,3H)-dione (JNJ-54257099), a 3'-5'-Cyclic Phosphate Ester Prodrug of 2'-Deoxy-2'-Spirooxetane Uridine Triphosphate Useful for HCV Inhibition” (J Med Chem, 2016).

Data set [1] has as its system Hepatocyte. As to the kind of experiment: Prodrug conversion in rat primary hepatocytes assessed as 2'-deoxy-2'-spirooxetane uridine triphosphate level per million cells at 2 uM after 4 hrs using radiolabelled compound by LC-MS/MS analysis. The class given is ADME, cell-based. In short, it runs like this:
(§1)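 Study A: fresh primary hepatocyte cultures from mouse, rat, dog and human incubated with tritiated prodrug at 2 or 62.5 µM for 4 or 24 h. Triphosphate in cell lysates reported as pmol/million hepatocytes. Duplicate or single measurements.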

A short description of data set [2]: Prodrug conversion in dog primary hepatocytes assessed as 2'-deoxy-2'-spirooxetane uridine triphosphate level per million cells at 62.5 uM after 24 hrs using radiolabelled compound by LC-MS/MS analysis. It is filed as ADME, cell-based, Canis lupus familiaris, Hepatocyte. The gist of the method: as §1
For data set [3], the system named is Hepatocyte. As to the kind of experiment: Drug metabolism in mouse primary hepatocyte supernatant assessed as 1-[(4aR,6R,7R,7aR)-2-hydroxy-2-oxidodihydro-4H-spiro[furo[3,2-d][1,3,2]dioxaphosphinine-7,2'-oxetan]-6-yl]pyrimidine-2,4(1H,3H)-dione formation at 2 to 62.5 uM after 4 to 24 hrs using radiolabelled compound by HPLC analysis. To be noted: hepatocytes. The class given is ADME, cell-based. The gist of the method: (§2)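 Fresh primary hepatocyte cultures incubated with tritiated prodrug (5'-[3H]) at 2 and 62.5 µM for 4 and 24 h. Supernatants taken after protein precipitation and profiled by HPLC with radioactivity detection. Cell lysates profiled for metabolites by radio-LC. Cyclic monophosphate also measured by LC/MS/MS.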

For data set [4], the system named is Hepatocyte. As to the kind of experiment: Stability in rat primary hepatocytes assessed as parent compound level at 2 to 62.5 uM after 24 hrs using radiolabeled compound by LC-MS/MS analysis. The class given is ADME, cell-based. The gist of the method:
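Study A: rat primary cultured hepatocytes incubated with 5'-[3H]-labelled prodrug at 2 and 62.5 µM for 4 and 24h; cell lysates profiled by LC with radioactivity detection. Cyclic monophosphate co-eluted with parent and was assessed separately by LC/MS/MS. Duplicate or single measurements.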

Data set [5] can be described thus: Stability in dog primary hepatocytes assessed as parent compound level at 2 to 62.5 uM after 4 hrs using radiolabeled compound by LC-MS/MS analysis. The class given is ADME, cell-based, Canis lupus familiaris, Hepatocyte. The gist of the method: as §2
The subject of data set [6] is Hepatitis C virus. As to the kind of experiment: Antiviral activity against HCV genotype 3a infected in homozygous cDNA-uPA chimeric SCID mouse bearing humanized hepatocytes assessed as reduction in HCV RNA level in serum administered through oral gavage twice daily daily for 7 days by RT-PCR method. The class given is functional, organism-based. To be noted: Hepacivirus hominis, Hepatocyte. The gist of the method: (§3)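 Male chimeric SCID cDNA-uPA+/+ mice with human hepatocyte liver (≥70% replacement by blood human albumin) and serum HCV RNA >1.0×10^6 copies/mL the week before dosing. Oral gavage for 7 days in 20% HP-β-CD, 50-200 mg/kg QD or BID. Serum sampled pre-dose on days 1, 2, 3, 5 and 7. Real-time PCR; mean change in log10 copies/mL, day 7 vs day 1 pre-dose.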

The subject of data set [7] is Mus musculus. As to the kind of experiment: Half life in homozygous cDNA-uPA chimeric SCID mouse bearing humanized hepatocytes infected with HCV assessed as 2'-deoxy-2'-spirooxetane uridine triphosphate at 50 to 200 mg/kg, po bid administered through gavage for 7 days. To be noted: 168 h. It is filed as ADME, organism-based, Hepatocyte.
Data set [8] has as its target CYP3A4 (Homo sapiens, UniProt P08684). As to the kind of experiment: Drug metabolism in baculovirus infected insect cell microsomes expressing human CYP3A4 assessed as CYP3A4-mediated half life at 22.7 uM. The class given is ADME. The gist of the method:
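Incubation at 22.7 µM with human CYP3A4 supersomes. Intrinsic clearance (µL/min.pmol P450) and half-life (min) were determined.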

Data set [9] concerns Hepatocyte. As to the kind of experiment: Prodrug conversion in mouse cryopreserved hepatocytes assessed as 2'-deoxy-2'-spirooxetane uridine triphosphate level per million cells at 10 uM after 2 hrs by LC-MS/MS analysis. It is filed as ADME, cell-based. In short, it runs like this:
(§4)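 Plated cryopreserved hepatocytes (study B) incubated with 10 µM unlabeled prodrug for 2, 8 or 24 h. Triphosphate measured in cell lysates and expressed as pmol/million hepatocytes. Quantification limit 2 ng/10^6 cells.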

Data set [10] deals with Hepatocyte. As to the kind of experiment: Prodrug conversion in mouse cryopreserved hepatocytes assessed as 2'-deoxy-2'-spirooxetane uridine triphosphate level per million cells at 10 uM after 24 hrs by LC-MS/MS analysis. It is filed as ADME, cell-based. The gist of the method:
as §4

The test system of data set [11] is Hepatocyte. As to the kind of experiment: Prodrug conversion in rat cryopreserved hepatocytes assessed as 2'-deoxy-2'-spirooxetane uridine triphosphate level per million cells at 10 uM after 2 hrs by LC-MS/MS analysis. It is filed as ADME, cell-based. In short, it runs like this: as §4
Data set [12] has as its system Hepatocyte. As to the kind of experiment: Prodrug conversion in human cryopreserved hepatocytes assessed as 2'-deoxy-2'-spirooxetane uridine triphosphate level per million cells at 10 uM after 2 hrs by LC-MS/MS analysis. It is filed as ADME, cell-based. In short, it runs like this: as §4
Data set [13] relates to Hepatocyte. As to the kind of experiment: Prodrug conversion in human hepatocytes assessed as 2'-deoxy-2'-spirooxetane uridine triphosphate formation in presence of pan-CYP inhibitor 1-ABT by LC-MS/MS analysis. The class given is ADME, cell-based.
The subject of data set [14] is Hepatocyte. As to the kind of experiment: Prodrug conversion in human hepatocytes assessed as 2'-deoxy-2'-spirooxetane uridine triphosphate formation in presence of pan-PDE inhibitor ibudilast by LC-MS/MS analysis. It is filed as ADME, cell-based.
Data set [15] has as its system Hepatocyte. As to the kind of experiment: Prodrug conversion in human hepatocytes assessed as 2'-deoxy-2'-spirooxetane uridine triphosphate formation in presence of CYP2C8 and CYP2C9 inhibitor montelukast by LC-MS/MS analysis. The class given is ADME, cell-based.
Data set [16] in a line: Cmax in mouse plasma at 50 mg/kg, po. The class given is ADME, organism-based. Set-up: dose 50 mg/kg, route oral.
Data set [17] in a line: Tmax in mouse plasma at 50 mg/kg, po. It is filed as ADME, organism-based. The gist of the method:
(§5)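 Single oral dose of 50 mg/kg formulated in 20% HP-β-cyclodextrin. Prodrug and its triphosphate were measured in plasma and liver (ng/mL or ng/g) over time, and Cmax, tmax, AUC, tlast and t1/2 were derived. For some analytes, data from two independent studies are reported.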

A short description of data set [18]: Half life in mouse liver at 50 mg/kg, po. The class given is ADME, organism-based. In short, it runs like this: (§6)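 Single oral dose of 50 mg/kg in 20% HP-β-cyclodextrin. Prodrug and triphosphate measured in plasma and liver over time (tlast 6–30 h). Half-life, Cmax, tmax and AUC0-last derived; liver/plasma ratio taken from AUC0-last. Prodrug data pooled from two independent studies.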

In data set [19] the test system is Liver. As to the kind of experiment: Half life in mouse liver assessed as 2'-deoxy-2'-spirooxetane uridine triphosphate at 50 mg/kg, po. The following applies: in vivo. The class given is ADME, organism-based. In short, it runs like this:
as §6

A short description of data set [20]: Cmax in rat plasma at 50 mg/kg, po. It is filed as ADME, organism-based. Set-up: dose 50 mg/kg, route oral.
The nature of data set [21]: Tmax in rat plasma at 50 mg/kg, po. The class given is ADME, organism-based. In short, it runs like this:
as §5

Data set [22] in a line: AUC (0 to last) in rat plasma at 50 mg/kg, po. Set-up: dose 50 mg/kg, route oral, time 0 - last. It is filed as ADME, organism-based. The gist of the method: (§7)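 Oral dose 50 mg/kg, formulated in 20% HP-β-cyclodextrin. Prodrug and triphosphate were measured in plasma and liver (ng/mL or ng/g). Parameters derived were Cmax, tmax, AUC0-last, AUC0-inf and t1/2. Some prodrug data come from two independent studies.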

The test system of data set [23] is Liver. As to the kind of experiment: Tlast in rat liver at 50 mg/kg, po. The class given is ADME, organism-based. To be noted: in vivo. The gist of the method:
as §5

Data set [24] has as its system Liver. As to the kind of experiment: Cmax in rat liver assessed as 2'-deoxy-2'-spirooxetane uridine triphosphate at 50 mg/kg, po. Set-up: dose 50 mg/kg, route oral. It is filed as ADME, organism-based. To be noted: in vivo.
Data set [25] relates to Liver. As to the kind of experiment: Half life in rat liver assessed as 2'-deoxy-2'-spirooxetane uridine triphosphate at 50 mg/kg, po. The following applies: in vivo. It is filed as ADME, organism-based. The gist of the method: as §6
The nature of data set [26]: AUC (0 to infinity) in dog plasma at 50 mg/kg, po. It is filed as ADME, organism-based, Canis lupus familiaris. Set-up: dose 50 mg/kg, time infinity, route oral. In short, it runs like this: as §7
A short description of data set [27]: Cmax in dog liver at 50 mg/kg, po. Set-up: dose 50 mg/kg, route oral. It is filed as ADME, organism-based, Canis lupus familiaris.
Data set [28] concerns Liver. As to the kind of experiment: AUC (0 to last) in dog liver at 50 mg/kg, po. The class given is ADME, organism-based, Canis lupus familiaris. The following applies: in vivo. The gist of the method: as §7
The test system of data set [29] is Liver. As to the kind of experiment: Tlast in dog liver assessed as 2'-deoxy-2'-spirooxetane uridine triphosphate at 50 mg/kg, po. The following applies: in vivo. It is filed as ADME, organism-based, Canis lupus familiaris. The gist of the method: as §5
The test system of data set [30] is Hepatitis C virus. As to the kind of experiment: Antiviral activity against HCV genotype 1a infected in homozygous cDNA-uPA chimeric SCID mouse bearing humanized hepatocytes assessed as change in HCV RNA level in serum at 100 mg/kg, po qd administered through gavage for 7 days by RT-PCR method. The class given is functional, Hepacivirus hominis, subtype 1a, Hepatocyte. In short, it runs like this:
as §3

Sequence of CYP3A4 (P08684 whole entry): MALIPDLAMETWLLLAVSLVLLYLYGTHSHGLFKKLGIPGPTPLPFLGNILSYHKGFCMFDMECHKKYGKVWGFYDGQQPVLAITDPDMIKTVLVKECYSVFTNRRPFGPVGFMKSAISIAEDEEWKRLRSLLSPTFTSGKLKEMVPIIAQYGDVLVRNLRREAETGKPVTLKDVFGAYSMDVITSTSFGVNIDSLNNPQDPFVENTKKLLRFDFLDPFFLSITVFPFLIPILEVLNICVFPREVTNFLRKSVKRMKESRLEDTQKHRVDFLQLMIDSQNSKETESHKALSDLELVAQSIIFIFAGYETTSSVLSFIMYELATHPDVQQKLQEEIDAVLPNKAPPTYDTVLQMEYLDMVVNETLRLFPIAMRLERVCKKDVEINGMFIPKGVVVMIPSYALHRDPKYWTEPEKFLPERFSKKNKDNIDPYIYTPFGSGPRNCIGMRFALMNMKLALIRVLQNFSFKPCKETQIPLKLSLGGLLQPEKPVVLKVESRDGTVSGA

On to `[3H]C1O[P@](=O)(OC(C)C)O[C@@H]2[C@@H]1O[C@@H](n1ccc(=O)[nH]c1=O)[C@@]21CCO1` (stereo not given in full), for which the values for the Drug metabolism in data set [1], in data set [2] and in data set [3] were 0.085 pmol, 0.11 pmol and “metabolite_detected”, respectively. Besides, the Stability entry in [4] and in data set [5] was “Stable” each time.

Consider `CC(C)O[P@@]1(=O)OC[C@H]2O[C@@H](n3ccc(=O)[nH]c3=O)[C@@]3(CCO3)[C@@H]2O1`, for which the Activity result in data set [6] was “Dose-dependent effect”; in [30], -0.83. The results for the t1/2 in data set [7], in [19] and in [25] were 3.9 h, 3.9 h and 5.8 h, respectively. In addition, the half-life at 22.7 µM in data set [8] worked out at 2.18 h. The Drug metabolism is given as 0.538 pmol in [9]; 0.519 pmol in [10]; 0.181 pmol in data set [11]; 0.087 pmol in data set [12]; “metabolite_notdetected” in [13]; “metabolite_notdetected” in data set [14]. Besides, the Drug metabolism entry in data set [15] is reported as “metabolite_detected”. Besides, the highest concentration (Cmax) worked out at 851 ng/mL in data set [16], 1290 ng/mL in data set [20], 73500 ng/g in [24] and 5030 ng/g in data set [27]. In addition, the time to peak (Tmax) in [17] and in [21] was 0.5 h each time. In data set [18], this compound had a half-life of 2.1 h. Further, the exposure AUC(0-t) in data set [22] turned out to be 7330 ng·h/mL. In addition, the Tlast in data set [23] worked out at 6 h; in [29], 24 h. In addition, the total exposure AUC(0-inf) in data set [26] came to 29100 ng·h/mL. In [28], this compound registered an AUClast of 35596 ng·h/g.

By half-life is commonly meant how long it takes for the measured level to halve. What is called Cmax is the peak of the concentration-time curve. As a reminder, the Tmax is the time at which the peak concentration occurs. Broadly, the AUC(0-t) is the area under the concentration-time curve up to a stated or last time point. High values mean more exposure, low ones less exposure. In general, AUC(0-inf) refers to the area under the concentration-time curve extrapolated to infinity. Lower therefore signals low exposure.
